Experimental data taken from ChEMBL document CHEMBL3286113, “New potent antibacterial oxazolidinone (MRX-I) with an improved class safety profile” (J Med Chem, 2014).
In brackets after ≈: the same amount, converted by molar mass.

Experiments:
L5178Y = assay: Mutagenicity in mouse tk +/- L5178Y cells assessed as increase in gene mutation frequency at 62.5 to 1000 ug/mL in absence of S9 fraction
Rattus norvegicus [1] = assay: Toxicity in female rat assessed as effect on neutrophil count at 200 to 300 mg/kg/day, po bid administered for 4 weeks (reference value: 22.4%); assay type: organism-based; set-up: route oral; settings: in vivo, 672 h
[2] = Cmax in human at 900 mg, po administered as single dose at 30 mins post fat meal; assay type: ADME, organism-based; set-up: dose 900 mg, route oral; settings: in vivo
How it was run: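 Crossover study in 12 subjects (six of each sex). Each got a single oral 900 mg dose either fasted or 30 min after a fat-containing meal.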

Rattus norvegicus [3] = assay: Toxicity in female rat assessed as effect on mean corpuscular hemoglobin level at 20 mg/kg/day, po bid administered for 4 weeks (reference value: 19.5 pg); assay type: organism-based; set-up: route oral; settings: in vivo, 672 h
Streptococcus mitis = assay: Antibacterial activity against Streptococcus mitis; assay type: functional
Rattus norvegicus [4] = assay: Toxicity in female rat assessed as effect on mean corpuscular hemoglobin level at 200 to 300 mg/kg/day, po bid administered for 4 weeks (reference value: 19.5 pg); assay type: organism-based; set-up: route oral; settings: in vivo, 672 h
[5] = AUC (0 to t) in female rat at 5 mg/kg, po; assay type: ADME, organism-based; set-up: dose 5 mg/kg, route oral; settings: plasma
How it was run: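 Rat PK by gender, with single oral doses of 5, 15 and 45 mg/kg and an iv dose of 5 mg/kg. Tmax, Cmax, T1/2 and AUC0−t were reported per gender.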

Streptococcus pneumoniae [6] = assay: Antibacterial activity against Streptococcus pneumoniae assessed as time required for growth inhibition; assay type: functional
Rattus norvegicus [7] = assay: Toxicity in female rat assessed as effect on reticulocyte count at 20 mg/kg/day, po bid administered for 4 weeks (reference value: 1.48%); assay type: organism-based; set-up: route oral; settings: in vivo, 672 h
Staphylococcus aureus [8] = assay: Antibacterial activity against Staphylococcus aureus measured after 4 serial passages; assay type: functional
[9] = Half life in female rat at 5 mg/kg, iv; assay type: ADME, organism-based; set-up: dose 5 mg/kg, route intravenous; settings: in vivo
[10] = AUC (0 to 24 hrs) in female rat at 200 mg/kg/day, po bid administered for 4 weeks; assay type: ADME, organism-based; set-up: dose 200 mg/kg/day, time < 24 hr, route oral; settings: plasma
How it was run: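 Repeat-dose toxicity study in rats (10/gender/group) dosed orally twice daily for 4 weeks, then a 4-week recovery period; the top dose was raised from 200 to 300 mg/kg/day on day 15. Blood was taken on days 1, 14 and 28 for toxicokinetics, and AUC0−24 was reported for females.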

[11] = test system: Streptococcus constellatus; assay: Antibacterial activity against Streptococcus constellatus; assay type: functional
[12] = Half life in po dosed rat; assay type: ADME, organism-based; settings: in vivo
Staphylococcus aureus [13] = assay: Antibacterial activity against methicillin-resistant Staphylococcus aureus isolate 0612 in po dosed mouse systemic infection model; assay type: functional; settings: isolate 0612, po
Rattus norvegicus [14] = assay: Dose normalized Cmax in po dosed rat; assay type: ADME, organism-based; settings: in vivo
[15] = Cmax in male rat at 15 mg/kg, po; assay type: ADME, organism-based; set-up: dose 15 mg/kg, route oral; settings: in vivo
Staphylococcus = assay: Antibacterial activity against coagulase-negative Staphylococcus; assay type: functional
[16] = Tmax in fasted human at 600 mg, po administered as single dose; assay type: ADME, organism-based; settings: in vivo
How it was run: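 Randomized single-dose, three-period Latin-square crossover in 12 healthy volunteers (six per gender), fasting. Single oral doses of 300, 600 and 900 mg were separated by a 1-week washout. PK parameters were derived by noncompartmental analysis.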

[17] = Oral bioavailability in dog; assay type: ADME, organism-based, Canis lupus familiaris; settings: in vivo
Rattus norvegicus [18] = assay: Toxicity in rat assessed as mortality at 200 mg/kg, po bid administered for 4 weeks measured on day 14; assay type: organism-based; set-up: dose 200 mg/kg, route oral; settings: in vivo, 672 h
How it was run: (§1)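 Rats, 10 per gender per group, given drug orally twice daily at 20, 100 and 200/300 mg/kg/day for 4 weeks, then a 4-week recovery period. The top dose of 200 mg/kg/day was raised to 300 mg/kg/day on day 15. The comparator was dosed the same way at 100 and 200 mg/kg/day. Monitoring covered mortality, body weight, hematology and bone marrow, with blood taken for TK on days 1, 14 and 28.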

MAO-A = MAO-A (Homo sapiens, UniProt P21397); assay: Ratio of compound IC50 to linezolid IC50 for MAO-A (unknown origin) by fluorescence plate reader analysis; assay type: ADME
MAO-A, sequence (P21397 whole entry): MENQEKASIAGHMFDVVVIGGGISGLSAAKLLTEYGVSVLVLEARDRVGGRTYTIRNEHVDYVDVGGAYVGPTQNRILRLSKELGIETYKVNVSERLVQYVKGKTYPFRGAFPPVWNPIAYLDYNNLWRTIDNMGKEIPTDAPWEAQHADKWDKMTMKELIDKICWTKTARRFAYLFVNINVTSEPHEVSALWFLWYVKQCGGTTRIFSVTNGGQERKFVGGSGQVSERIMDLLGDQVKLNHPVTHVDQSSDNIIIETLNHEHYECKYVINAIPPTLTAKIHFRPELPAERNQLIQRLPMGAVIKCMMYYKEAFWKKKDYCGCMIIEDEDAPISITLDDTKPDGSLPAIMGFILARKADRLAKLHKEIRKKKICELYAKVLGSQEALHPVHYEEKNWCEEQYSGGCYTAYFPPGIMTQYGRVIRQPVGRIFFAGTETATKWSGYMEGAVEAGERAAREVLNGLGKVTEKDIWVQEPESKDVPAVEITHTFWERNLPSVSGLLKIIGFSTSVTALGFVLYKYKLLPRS

Rattus norvegicus [19] = assay: Dose normalized AUC (0 to t) in po dosed rat; assay type: ADME, organism-based; settings: in vivo
Staphylococcus aureus [20] = assay: Antibacterial activity against methicillin-resistant Staphylococcus aureus isolate 0605 in mouse thigh infection model assessed as reduction of log10 CFU per thigh at 80 mg/kg, po; assay type: functional
Streptococcus sanguinis = assay: Antibacterial activity against Streptococcus sanguinis; assay type: functional
[21] = Tmax in male rat at 15 mg/kg, po; assay type: ADME, organism-based; set-up: dose 15 mg/kg, route oral; settings: in vivo
How it was run: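 Male and female rats received single oral doses of 5, 15 or 45 mg/kg, with 5 mg/kg iv as a reference arm. Tmax was read from the plasma concentration–time profile for each gender.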

Rattus norvegicus [22] = assay: Toxicity in female rat assessed as effect on mean corpuscular volume at 100 mg/kg/day, po bid administered for 4 weeks (reference value: 53.72 fL); assay type: organism-based; set-up: route oral; settings: in vivo, 672 h
Streptococcus pneumoniae [23] = assay: Antibacterial activity against penicillin-resistant Streptococcus pneumoniae isolate 0613; assay type: functional
[24] = Cmax in human at 800 mg, po administered as single dose with meal measured on day 15; assay type: ADME, organism-based; set-up: dose 800 mg, route oral; settings: in vivo
How it was run: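 Randomized, double-blind, placebo-controlled multiple-dose study in 32 healthy subjects, half male and half female. Each dose was taken with a meal, at 600 or 800 mg, 28 doses over 15 days. A single dose on days 1 and 15 gave full PK; BID (Q12h) dosing ran on days 2–14.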

Streptococcus pyogenes = assay: Antibacterial activity against Streptococcus pyogenes isolate 556 in po dosed mouse systemic infection model; assay type: functional; settings: isolate 556, po
Rattus norvegicus [25] = assay: Toxicity in female rat assessed as effect on RBC count at 20 mg/kg/day, po bid administered for 4 weeks (reference value: 7.28 x 10^12/L); assay type: organism-based; set-up: route oral; settings: in vivo, 672 h
[26] = AUC (0 to infinity) in fasted human at 600 mg, po administered as single dose; assay type: ADME, organism-based; set-up: dose 600 mg, route oral, time infinity; settings: plasma
How it was run: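 Single-dose, three-period Latin-square crossover in 12 healthy volunteers (6 of each gender). Each received single oral 300, 600 and 900 mg doses under fasting conditions, with a 1-week washout between doses. PK parameters, including AUC0−inf, came from a noncompartmental model.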

[27] = Elimination half life in fasted human at 900 mg, po administered as single dose; assay type: ADME, organism-based; settings: in vivo, read-out: beta t1/2 (converted)
How it was run: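 Healthy volunteers (12; six of each sex) in a three-period Latin-square crossover. Each received single oral doses of 300, 600 and 900 mg under fasting conditions, with a 1-week washout between doses. Parameters from a noncompartmental model.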

[28] = Clastogenicity in CHL cells assessed as induction of structural chromosomal aberration at 50 to 400 ug/mL measured over 6 hrs in absence of metabolic activation; assay type: toxicity, cell-based, Cricetulus griseus; settings: chinese hamster
How it was run: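 Chinese hamster lung cells scored for structural chromosome aberrations with or without metabolic activation. Exposure was 50–400 μg/mL over 6 h, or 25–200 μg/mL over 24 h.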

Streptococcus pneumoniae [29] = assay: Antibacterial activity against penicillin intermediate-sensitive Streptococcus pneumoniae ATCC 49619 clinical isolate in po dosed mouse systemic infection model; assay type: functional; settings: ATCC 49619, po
Rattus norvegicus [30] = assay: Toxicity in rat assessed as mortality at 20 to 300 mg/kg, po bid administered for 4 weeks measured on day 1 to day 28; assay type: organism-based; set-up: dose 20-300 mg/kg, route oral; settings: in vivo, 672 h
How it was run: as §1

O=C1C=CN(c2c(F)cc(N3C[C@H](CNc4ccon4)OC3=O)c(F)c2F)CC1 [CONTEZOLID]
Activity (L5178Y): Non-toxic | Activity (Rattus norvegicus [1]): 26.4% | Cmax [2]: 42300 ng/mL | Activity (Rattus norvegicus [3]): 20.2 pg | MIC50 (Streptococcus mitis): 0.5 µg/mL (≈ 1.22 µM) | MIC90 (Streptococcus mitis): 1 µg/mL (≈ 2.45 µM) | Activity (Rattus norvegicus [4]): 20.48 pg | AUC(0-t) [5]: 31500 ng·h/mL | Time (Streptococcus pneumoniae [6]): 1.8 h | Activity (Rattus norvegicus [7]): 1.3% | MIC (Staphylococcus aureus [8]): 2 µg/mL (≈ 4.9 µM) | half-life [9]: 1.51 h | AUC at 24 h [10]: 626000 ng·h/mL | MIC50 [11]: 0.5 µg/mL (≈ 1.22 µM) | MIC90 [11]: 1 µg/mL (≈ 2.45 µM) | half-life [12]: 1.5 h | ED50 (Staphylococcus aureus [13]): 7.2 mg/kg | Cmax/dose (Rattus norvegicus [14]): 1065 ng/mL/(mg/kg) | Cmax [15]: 10700 ng/mL | MIC50 (Staphylococcus): 0.5 µg/mL (≈ 1.22 µM) | MIC90 (Staphylococcus): 0.5 µg/mL (≈ 1.22 µM) | Tmax [16]: 2 h | bioavailability [17]: 37% | Activity (Rattus norvegicus [18]): Toxic | selectivity ratio (MAO-A): 5.2 | AUCt/dose (Rattus norvegicus [19]): 3703 ng·h/mL/mg/kg | deltalog10CFU (Staphylococcus aureus [20]): 4.53 | MIC (Streptococcus sanguinis): 0.25 µg/mL (≈ 0.612 µM) | Tmax [21]: 1 h | Activity (Rattus norvegicus [22]): 54.78 fL | MIC (Streptococcus pneumoniae [23]): 2 µg/mL (≈ 4.9 µM) | Cmax [24]: 26400 ng/mL | ED50 (Streptococcus pyogenes): 8.9 mg/kg | Activity (Rattus norvegicus [25]): 6.82 ×10¹² /L | AUC(0-inf) [26]: 48300 ng·h/mL | half-life [27]: 4.9 h | Activity [28]: Non-toxic | ED50 (Streptococcus pneumoniae [29]): 8.1 mg/kg | Activity (Rattus norvegicus [30]): Non-toxic
